Reference: ChEMBL document CHEMBL4480395, “Pros and cons of virtual screening based on public "Big Data": In silico mining for new bromodomain inhibitors” (Eur J Med Chem, 2019)

What was measured:
[1] = molecular target: T1, Bromodomain-containing protein 4 (Homo sapiens, UniProt O60885); assay: Inhibition of BRD4 (unknown origin) measured after 2 hrs by TR-FRET assay
[2] = molecular target: T1, Bromodomain-containing protein 4; assay: Binding affinity to N-terminal His6-tagged BRD4 bromodomain 1 (44 to 168 residues) (unknown origin) assessed as change in melting temperature at 20 uM measured after 1 hr by Sypro orange dye based differential scanning fluorimetry
Procedure, shortened: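 Ligand binding was read by differential scanning fluorimetry: a fluorescent dye reports protein core exposure during heat denaturation, and the value is the shift in protein denaturation temperature (ΔTm) with compound present.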

Structure (SMILES): Cc1nn(C2CCS(=O)(=O)C2)c(C)c1CN(C)C(=O)CC(c1ccccc1)c1ccccc1 (stereo not drawn)
- IC50 [1]: 160 µM
- ΔTm [2]: 1.82 °C

Structure (SMILES): Cc1nnc2c(NCc3cnn(-c4ccc(Cl)cc4)c3)nccn12
- ΔTm [2]: 1.86 °C

Structure (SMILES): Cc1noc(C)c1CSCC(=O)c1c(C)[nH]c2ccccc12
- ΔTm [2]: 1.36 °C

Structure (SMILES): COCCN(C)c1ccccc1CNc1ccc2nnc(C)n2n1
- IC50 [1]: 107 µM
- ΔTm [2]: 1.1 °C

Structure (SMILES): Cc1n[nH]c(C)c1CNCc1c(C)nn(Cc2ccccc2)c1C
- IC50 [1]: 33.2 µM
- ΔTm [2]: 1.6 °C

Structure (SMILES): CCn1c(SC(C(=O)NCc2cccnc2)C(C)C)nnc1-c1cccs1 (stereo not drawn)
- IC50 [1]: 8.81 µM
- ΔTm [2]: 1.6 °C

Structure (SMILES): CC(Sc1nc(-c2cccs2)n[nH]1)C(=O)N1CCCc2ccccc21 (stereo not drawn)
- ΔTm [2]: 1.78 °C

Structure (SMILES): c1cnn(-c2ccc(CNc3ccc4nnc(C5CC5)n4n3)cc2)c1
- IC50 [1]: 63.3 µM
- ΔTm [2]: 0.76 °C

Structure (SMILES): Cc1nnc2ccc(NCc3ccc(OC4CCCC4)nc3)nn12
- ΔTm [2]: 1.89 °C

Structure (SMILES): Cc1noc(C)c1NC(=O)N1CCCCC1c1ncc[nH]1 (stereo not drawn)
- ΔTm [2]: 1.76 °C

Structure (SMILES): Cc1nnc2ccc(NC3CCCc4cc(OC(F)F)ccc43)nn12 (stereo not drawn)
- ΔTm [2]: 1.7 °C

Structure (SMILES): CCC(C)C1NC(=O)N(CC(C)c2c(C)noc2C)C1=O (stereo not drawn)
- ΔTm [2]: 2.12 °C

Structure (SMILES): Cc1noc(C)c1COc1ccccc1C(=O)NC(c1ccccc1)c1ccccc1
- ΔTm [2]: 0.93 °C

Structure (SMILES): CC(C(=O)Nc1ccc2nnc(C3CCC3)n2c1)n1cncn1 (stereo not drawn)
- ΔTm [2]: 1.49 °C

Structure (SMILES): Cc1nn(CCO)c(C)c1CNC(c1ccccc1)c1nccn1C (stereo not drawn)
- ΔTm [2]: 1.09 °C

Structure (SMILES): COCCCOc1cc(C)ccc1CNc1ccc2nnc(C)n2n1
- ΔTm [2]: 1.56 °C

Structure (SMILES): Cc1c(C2OCCC2NCc2cc(-c3cnn(C)c3)no2)cnn1C (stereo not drawn)
- ΔTm [2]: 2.02 °C

Structure (SMILES): COCCc1ccccc1NC(=O)NC(c1ccccc1)c1n[nH]c(C)n1 (stereo not drawn)
- ΔTm [2]: 1.26 °C

Structure (SMILES): Cc1nnc2ccc(N3CCN(C(=O)c4csc(-c5ccccc5F)n4)CC3)nn12
- ΔTm [2]: 1.72 °C

Structure (SMILES): Cc1noc(C)c1CNC(=O)Nc1cccc(-c2ccc(Cl)c(Cl)c2)c1
- ΔTm [2]: 1.56 °C

Structure (SMILES): COc1ccc(-n2ccc(C(=O)Nc3cc(Cl)c(=O)n(C)c3)n2)cc1
- ΔTm [2]: 1.08 °C

Structure (SMILES): Cc1nnc2ccc(N(C)Cc3ccc([S+](C)[O-])cc3)nn12 (stereo not drawn)
- ΔTm [2]: 1.8 °C

Structure (SMILES): Cc1nn(C)c(C)c1C1C(CNc2nccn3cnnc23)CC(=O)N1C (stereo not drawn)
- IC50 [1]: 23.9 µM
- ΔTm [2]: 1.9 °C

Structure (SMILES): Cc1noc(C)c1CC(=O)Nc1nc(-c2c(C)[nH]c3ccccc23)cs1
- IC50 [1]: 19.5 µM
- ΔTm [2]: 1.86 °C

Structure (SMILES): Cc1nnc2ccc(NCc3cn(-c4ccccc4)nc3C(C)C)nn12
- IC50 [1]: 11.7 µM
- ΔTm [2]: 2.66 °C

Structure (SMILES): Cc1nnc2ccc(NCc3ccnc(OC4CCCC4)c3)nn12
- ΔTm [2]: 1.69 °C

Structure (SMILES): O=C(CCc1ncc(-c2ccc(Cl)cc2Cl)o1)NCCc1nnc2ccccn12
- ΔTm [2]: 1.21 °C

Structure (SMILES): Cc1cc(-c2cc(C(=O)NC3CCC(CO)CC3)c3c(C)noc3n2)c(C)o1 (stereo not drawn)
- IC50 [1]: 24.9 µM
- ΔTm [2]: 2.82 °C

Structure (SMILES): Cc1cc(C(=O)N(C)C(c2ccccc2)c2ccccn2)c2c(C)nn(C(C)(C)C)c2n1 (stereo not drawn)
- ΔTm [2]: 1.49 °C
